ChEMBL document CHEMBL2177043, “HIV-1 X4 activities of polycationic "viologen" based dendrimers by interaction with the chemokine receptor CXCR4: study of structure-activity relationship” (J Med Chem, 2012)

Key:
[1] = target: T1, C-X-C chemokine receptor type 4 (Homo sapiens, UniProt P61073); test: Inhibition of anti-CXCR4 mAbs clone 173 binding to CXCR4 in human SUPT1 cells incubated for 30 mins by FACS
[2] = target: T1, C-X-C chemokine receptor type 4; test: Inhibition of CXCL-12'AF647 binding to CXCR4 in human SUPT1 cells incubated for 15 mins by FACS; type: cell-based
Outline: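 SupT1 cells (high CXCR4) washed, then incubated 15 min at room temperature with compounds at varied concentrations in HBSS containing 20 mM HEPES and 0.2% BSA, pH 7.4. CXCL12-AF647 added at 25 ng/mL final for 30 min at room temperature. Cells washed, fixed in 1% paraformaldehyde, and read by flow cytometry on FL4.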

[3] = target: T1, C-X-C chemokine receptor type 4; test: Inhibition of anti-CXCR4 mAbs clone 12G5 binding to CXCR4 in human SUPT1 cells incubated for 30 mins by FACS
[4] = test system: Human immunodeficiency virus 1; test: Antiviral activity against X4 HIV1 NL4.3 infected in human MT4 cells assessed as inhibition of viral replication pre-incubated for 30 mins […]; type: functional, organism-based; conditions: Human immunodeficiency virus 1, NL4.3, MT4
[5] = test system: Human immunodeficiency virus 1; test: Antiviral activity against X4 HIV1 NL4.3 infected in human PBMC assessed as inhibition of viral replication pre-incubated for 30 mins measured 5 days post infection by MTT assay; type: functional, organism-based; conditions: Human immunodeficiency virus 1, NL4.3
Outline: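 Human PBMC infected with HIV-1 NL4.3. IC₅₀ is the concentration inhibiting viral replication by 50%, averaged over two independent experiments. Cytotoxicity (CC₅₀, 50% loss of PBMC viability) evaluated in the same assay.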

[6] = Cytotoxicity against human MT4 cells by MTT assay; type: cell-based
[7] = target: T1, C-X-C chemokine receptor type 4; test: Inhibition of anti-CXCR4 mAbs clone 1D9 binding to CXCR4 in human SUPT1 cells incubated for 30 mins by FACS
[8] = Cytotoxicity against human PBMC cells by MTT assay; type: cell-based
[9] = target: T1, C-X-C chemokine receptor type 4; test: Antagonist activity against CXCR4 expressed in U87.CD.CXCR4 cells assessed as inhibition of CXCL12-induced calcium signaling incubated for 10 mins by FLIPR; type: functional, cell-based
Outline: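 U87.CD4.CXCR4 cells seeded at 2 × 10⁴/well on 0.2% gelatin the day before, loaded with 4 μM Fluo-3 AM for 45 min at 37 °C, washed, then preincubated with compounds at varied concentrations in assay buffer for 10 min at 37 °C. Challenged with 25 ng/mL CXCL12; Ca²⁺ flux followed over time by FLIPR.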

[10] = target: C-C chemokine receptor type 5 (Homo sapiens, UniProt P51681); test: Antagonist activity against CCR5 expressed in U87.CD4.CCR5 cells assessed as inhibition of CCL3L1-induced calcium signaling incubated for 10 mins by FLIPR; type: functional, cell-based
Outline: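 U87.CD4.CCR5 cells seeded at 2 × 10⁴/well on 0.2% gelatin the day before, loaded with 4 μM Fluo-3 AM for 45 min at 37 °C, washed, then preincubated with compounds at varied concentrations in assay buffer for 10 min at 37 °C. Stimulated with 10 ng/mL LD78β (CCL3L1); Ca²⁺ flux recorded by FLIPR.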

T1 sequence (P61073 whole entry): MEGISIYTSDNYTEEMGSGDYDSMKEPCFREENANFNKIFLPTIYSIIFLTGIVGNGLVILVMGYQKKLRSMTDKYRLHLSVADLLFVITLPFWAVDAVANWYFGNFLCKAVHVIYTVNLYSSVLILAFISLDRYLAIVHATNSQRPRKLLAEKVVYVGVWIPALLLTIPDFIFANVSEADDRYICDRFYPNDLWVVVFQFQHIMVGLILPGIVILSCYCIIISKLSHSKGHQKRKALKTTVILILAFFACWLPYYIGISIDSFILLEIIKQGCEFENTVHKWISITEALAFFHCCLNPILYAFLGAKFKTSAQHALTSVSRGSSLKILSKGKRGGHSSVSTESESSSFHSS

**Q.** Which results are given for `Cc1cn(CCC[n+]2ccc(-c3cc[n+](Cc4cc(C[n+]5ccc(-c6cc[n+](CCCn7cc(C)c(=O)[nH]c7=O)cc6)cc5)cc(C[n+]5ccc(-c6cc[n+](Cc7cc(C[n+]8ccc(-c9cc[n+](Cc%10cc(C[n+]%11ccc(-c%12cc[n+](CCCn%13cc(C)c(=O)[nH]c%13=O)cc%12)cc%11)cc(C[n+]%11ccc(-c%12cc[n+](CCCn%13cc(C)c(=O)[nH]c%13=O)cc%12)cc%11)c%10)cc9)cc8)cc(-[n+]8ccc(-c9cc[n+](-c%10cc(C[n+]%11ccc(-c%12cc[n+](Cc%13cc(C[n+]%14ccc(-c%15cc[n+](CCCn%16cc(C)c(=O)[nH]c%16=O)cc%15)cc%14)cc(C[n+]%14ccc(-c%15cc[n+](CCCn%16cc(C)c(=O)[nH]c%16=O)cc%15)cc%14)c%13)cc%12)cc%11)cc(C[n+]%11ccc(-c%12cc[n+](Cc%13cc(C[n+]%14ccc(-c%15cc[n+](CCCn%16cc(C)c(=O)[nH]c%16=O)cc%15)cc%14)cc(C[n+]%14ccc(-c%15cc[n+](CCCn%16cc(C)c(=O)[nH]c%16=O)cc%15)cc%14)c%13)cc%12)cc%11)c%10)cc9)cc8)c7)cc6)cc5)c4)cc3)cc2)c(=O)[nH]c1=O.F[P-](F)(F)(F)(F)F.F[P-](F)(F)(F)(F)F.F[P-](F)(F)(F)(F)F.F[P-](F)(F)(F)(F)F.F[P-](F)(F)(F)(F)F.F[P-](F)(F)(F)(F)F.F[P-](F)(F)(F)(F)F.F[P-](F)(F)(F)(F)F.F[P-](F)(F)(F)(F)F.F[P-](F)(F)(F)(F)F.F[P-](F)(F)(F)(F)F.F[P-](F)(F)(F)(F)F.F[P-](F)(F)(F)(F)F.F[P-](F)(F)(F)(F)F.F[P-](F)(F)(F)(F)F.F[P-](F)(F)(F)(F)F.F[P-](F)(F)(F)(F)F.F[P-](F)(F)(F)(F)F.F[P-](F)(F)(F)(F)F.F[P-](F)(F)(F)(F)F.F[P-](F)(F)(F)(F)F.F[P-](F)(F)(F)(F)F.F[P-](F)(F)(F)(F)F.F[P-](F)(F)(F)(F)F.F[P-](F)(F)(F)(F)F.F[P-](F)(F)(F)(F)F`?
**A.** IC50 [1]: 210 nM; IC50 [2]: 207 nM; IC50 [3]: 236 nM; IC50 [4]: 1.5 µg/mL; IC50 [5]: 0.41 µg/mL; CC50 [6]: 19 µg/mL; IC50 [7]: 326 nM; CC50 [8]: 20 µg/mL; IC50 [9]: 273 nM; IC50 [10]: 3660 nM

**Q.** Which results are given for `c1cc(CN2CCCNCCNCCCNCC2)ccc1CN1CCCNCCNCCCNCC1` [PLERIXAFOR]?
**A.** CC50 [6]: > 10 µg/mL; CC50 [8]: > 10 µg/mL

**Q.** What does the source list for `Cc1cn(CCC[n+]2ccc(-c3cc[n+](Cc4cc(C[n+]5ccc(-c6cc[n+](CCCn7cc(C)c(=O)[nH]c7=O)cc6)cc5)cc(C[n+]5ccc(-c6cc[n+](Cc7cc(C[n+]8ccc(-c9cc[n+](Cc%10cc(C[n+]%11ccc(-c%12cc[n+](CCCn%13cc(C)c(=O)[nH]c%13=O)cc%12)cc%11)cc(C[n+]%11ccc(-c%12cc[n+](CCCn%13cc(C)c(=O)[nH]c%13=O)cc%12)cc%11)c%10)cc9)cc8)cc(C[n+]8ccc(-c9cc[n+](Cc%10cc(C[n+]%11ccc(-c%12cc[n+](CCCn%13cc(C)c(=O)[nH]c%13=O)cc%12)cc%11)cc(C[n+]%11ccc(-c%12cc[n+](CCCn%13cc(C)c(=O)[nH]c%13=O)cc%12)cc%11)c%10)cc9)cc8)c7)cc6)cc5)c4)cc3)cc2)c(=O)[nH]c1=O.F[P-](F)(F)(F)(F)F.F[P-](F)(F)(F)(F)F.F[P-](F)(F)(F)(F)F.F[P-](F)(F)(F)(F)F.F[P-](F)(F)(F)(F)F.F[P-](F)(F)(F)(F)F.F[P-](F)(F)(F)(F)F.F[P-](F)(F)(F)(F)F.F[P-](F)(F)(F)(F)F.F[P-](F)(F)(F)(F)F.F[P-](F)(F)(F)(F)F.F[P-](F)(F)(F)(F)F.F[P-](F)(F)(F)(F)F.F[P-](F)(F)(F)(F)F.F[P-](F)(F)(F)(F)F.F[P-](F)(F)(F)(F)F.F[P-](F)(F)(F)(F)F.F[P-](F)(F)(F)(F)F`?
**A.** IC50 [1]: 403 nM; IC50 [2]: 231 nM; IC50 [3]: 352 nM; IC50 [4]: 1.8 µg/mL; IC50 [5]: 0.89 µg/mL; CC50 [6]: 10 µg/mL; IC50 [7]: 516 nM; CC50 [8]: 20 µg/mL; IC50 [9]: 279 nM; IC50 [10]: 1870 nM

**Q.** Which IC50 [1] does the source give for `CCc1cc[n+](-c2cc[n+](Cc3cc(C[n+]4ccc(-c5cc[n+](CC)cc5)cc4)cc(C[n+]4ccc(-c5cc[n+](Cc6cc(C[n+]7ccc(-c8cc[n+](Cc9cc(C[n+]%10ccc(-c%11cc[n+](CC)cc%11)cc%10)cc(C[n+]%10ccc(-c%11cc[n+](CC)cc%11)cc%10)c9)cc8)cc7)cc(-[n+]7ccc(-c8cc[n+](-c9cc(C[n+]%10ccc(-c%11cc[n+](Cc%12cc(C[n+]%13ccc(-c%14cc[n+](CC)cc%14)cc%13)cc(C[n+]%13ccc(-c%14cc[n+](CC)cc%14)cc%13)c%12)cc%11)cc%10)cc(C[n+]%10ccc(-c%11cc[n+](Cc%12cc(C[n+]%13ccc(-c%14cc[n+](CC)cc%14)cc%13)cc(C[n+]%13ccc(-c%14cc[n+](CC)cc%14)cc%13)c%12)cc%11)cc%10)c9)cc8)cc7)c6)cc5)cc4)c3)cc2)cc1.F[P-](F)(F)(F)(F)F.F[P-](F)(F)(F)(F)F.F[P-](F)(F)(F)(F)F.F[P-](F)(F)(F)(F)F.F[P-](F)(F)(F)(F)F.F[P-](F)(F)(F)(F)F.F[P-](F)(F)(F)(F)F.F[P-](F)(F)(F)(F)F.F[P-](F)(F)(F)(F)F.F[P-](F)(F)(F)(F)F.F[P-](F)(F)(F)(F)F.F[P-](F)(F)(F)(F)F.F[P-](F)(F)(F)(F)F.F[P-](F)(F)(F)(F)F.F[P-](F)(F)(F)(F)F.F[P-](F)(F)(F)(F)F.F[P-](F)(F)(F)(F)F.F[P-](F)(F)(F)(F)F.F[P-](F)(F)(F)(F)F.F[P-](F)(F)(F)(F)F.F[P-](F)(F)(F)(F)F.F[P-](F)(F)(F)(F)F.F[P-](F)(F)(F)(F)F.F[P-](F)(F)(F)(F)F.F[P-](F)(F)(F)(F)F.F[P-](F)(F)(F)(F)F` here?
**A.** 203 nM

**Q.** What about the IC50 [2] of the same compound?
**A.** 285 nM

**Q.** And the IC50 [3]?
**A.** 344 nM

**Q.** And the IC50 [4]?
**A.** 0.9 µg/mL

**Q.** And the IC50 [5]?
**A.** 0.12 µg/mL

**Q.** What about the CC50 [6] of the same compound?
**A.** 34 µg/mL

**Q.** What about the IC50 [7] of the same compound?
**A.** 446 nM

**Q.** What about the CC50 [8] of the same compound?
**A.** 100 µg/mL

**Q.** And the IC50 [9]?
**A.** 538 nM

**Q.** What about the IC50 [10] of the same compound?
**A.** 12100 nM
